LMP1 NFkB inh: inhibitors of Epstein-Barr LMP1-induced NF-kappaB reporter | LMP1-induced NF-kappaB luciferase reporter cells, luminescence | inhibition, % at 12.5 µM | 0.69% of 350,000 active; in the data active = inhibition above about 41%; inconclusive = no clear call, values can overlap the other calls
FN deposit inh: fibronectin deposition inhibition; AH1F fibroblasts, Alexa488-fibronectin deposition fluorescence, overnight; 0.086% of 350,000 active; AID 743247; inhibition, % at 12.6 µM;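 active = mean inhibition across replicates of 30% or more, regardless of how many single replicates reach that level; inconclusive = mean under 30% yet at least half of replicates reach 30%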
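test system = AH1F fibroblasts assembling fluorescent fibronectin matrix | quantity = 10000 AH1F cells per well | buffer or medium = DMEM plus 2% serum, read in PBS | doses = single dose, pinned | incubation = 1 h cell attachment, overnight exposure to compound and label | detection = fluorescence at 485 nm excitation, 525 nm emission | read-out basis = inhibition from reduced deposited-fibronectin fluorescence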
EWS-Fli inh: blocks EWS/Fli oncoprotein-driven transcription | A673 NR0B1-luciferase reporter, viability-normalised | inhibition, % at 12.6 µM | 0.67% of 350,000 active | AID 651661;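 active = mean inhibition of at least 50% after viability correction, with every replicate also passing that limit; inconclusive = mean reaches 50% but only one of two replicates passes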;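 also: firefly luciferase signal divided by Alamar Blue viability fluorescence both relative to DMSO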
PAX8 inh HTS: lowers PAX8-driven luciferase in RMG-I cells | AID 652154 | 1.2% of 360,000 active | RMG-I TPO-luciferase reporter, SteadyGlo, 24 h | inhibition, % at 12.6 µM;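 active = mean replicate inhibition at least 60% with every replicate also reaching 60%; inconclusive = only one of the two criteria is met; inactive = mean below 60% and not all replicates reaching 60%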;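 also: luciferase light reporting Pax8 driven TPO promoter activity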
Shn3 3UTR inh: reduces Shn3 3'UTR luciferase signal in osteoblasts; inhibition, % at 12.5 µM; Clone20 osteoblast Shn3 3'UTR firefly luciferase, 24 h; AID 588674; 0.52% of 360,000 active;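 active = mean inhibition of at least 75% with every replicate also reaching 75%; inconclusive = mean inhibition at least 75% but some replicate below; inactive = mean inhibition below 75%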
aSyn 5UTR inh: 5' untranslated region of α-synuclein, MLPCN primary screen | alpha-synuclein 5'UTR reporter, inhibitor activity | inhibition, % (tested at 7.5 µM) | 0.82% of 300,000 active | AID 1813; in the data active = inhibition above about 60%; inconclusive = no clear call, values can overlap the other calls;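 also: H4 neuroglioblastoma cells stably carrying SNCA 5'UTR luciferase fusion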
Hits are given with their value; . = inactive; ? = inconclusive; / = no result shown. In the library only some 2.1% were active in any assay of this set; here they are far more common.

SMILES	LMP1 NFkB inh	FN deposit inh	EWS-Fli inh	PAX8 inh HTS	Shn3 3UTR inh	aSyn 5UTR inh
OC[C@H]1CC[C@@H]2O[C@H](CCc3ccc(C#CCc4ccccc4)cc3)[C@H](n3cc(-c4ccccc4)nn3)C[C@@H]2O1	/	/	.	.	/	/
CCCCCCCCCCCCCCCCn1cc[n+](CC(C)=O)c1	.	/	/	/	.	/
COc1cccc(F)c1C(C[N+](=O)[O-])c1c(N)n(C)c(=O)n(C)c1=O (stereo unspecified)	.	.	.	99.9	.	.
O=C(C[C@H]1CC[C@H](NC(=O)CC2CC2)[C@H](CO)O1)NCc1ccc(Cl)cc1	/	/	.	.	/	/
CCCCCCn1ccc(=N)cc1	.	/	/	/	86	.
O=C/C=C/c1ccc(-c2ccccc2)cc1	/	/	.	.	/	/
Cc1cc(C)c(C(N)=O)c(SCC(=O)c2cc(C)n(-c3cc(C)on3)c2C)n1	.	.	.	.	90	/
CC(=O)Nc1ccc(NC(=O)c2ccco2)cc1	.	.	/	/	.	.
O=C(C[n+]1cccc(CNC(=O)c2ccc(OC(F)F)cc2)c1)Nc1ccccc1Cl	.	.	/	.	.	.
COc1cc(C2NC(=O)c3ccccc3O2)cc(OC)c1OC (stereo unspecified)	.	.	/	.	.	.
CC(=O)[C@H]1[C@H](CCc2ccccc2)NC(=O)N(Cc2ccccc2)[C@@H]1C	.	.	.	.	.	.
Cc1ccc2c(c1C)-c1c(ccc(C)c1C)C(=O)C2=O	.	.	59	93	.	/
COc1ccc(OC)c(S(=O)(=O)NCCc2csc(-c3cccnc3)n2)c1	.	.	.	.	.	.
O=c1oc(-c2ccc(O)c(O)c2)cc2cccc(O)c12	.	/	.	/	.	/
O=C(C[C@@H]1C=C[C@@H](NC(=O)c2ccncc2)[C@H](CO)O1)Nc1ccccc1	/	.	.	/	/	/
O=C(CSc1nc2ccccc2c(=O)n1-c1ccccc1F)Nc1ccc2c(c1)CCC2	.	31	.	.	.	.
COc1ccc(C(=O)/C=C/C(=O)N(CC(=O)NCCC(C)C)Cc2cccs2)c(O)c1	.	.	.	.	97.5	?
CC(=O)N(C)C[C@H]1Oc2cc(-c3ccc(C#N)cc3)ccc2S(=O)(=O)N([C@H](C)CO)C[C@H]1C	/	.	.	/	/	/
O=C(NCCc1ccccc1)C(c1cccs1)N(C(=O)c1csnn1)C1CC1 (stereo unspecified)	.	.	/	.	.	.
C=C(C)[C@@H]1C2=CC(C(=O)OC)=C(C[C@H](C(=C)C)[C@H]3O[C@H]3C3=C[C@H]1OC3=O)O2	/	/	57	/	98	/
O=C(O)[C@@H]1CCCC[C@@H]1C(=O)N1CCc2ccccc2C1CN1C(=O)c2ccccc2C1=O (stereo partly specified)	.	.	/	.	.	68
C[C@@H]1CN([C@@H](C)CO)C(=O)Cc2cc(NC(=O)Nc3cccc4ccccc34)ccc2O[C@H]1CN(C)C(=O)Nc1ccc2c(c1)OCO2	/	/	.	.	/	/
O=c1[nH]c(Nc2nc3ccccc3o2)nc2c1CCCC2	75	/	.	/	.	.
O=C(O)c1cccc(Nc2ccnc(Nc3cccc(C(=O)O)c3)n2)c1	58	.	63	.	.	.
Cc1noc(C)c1NC(=O)Nc1ccc2c(c1)C(=O)N([C@@H](C)CO)C[C@@H](C)[C@H](CN(C)S(C)(=O)=O)OCCCC[C@@H](C)O2	/	/	/	.	/	/
SMILES	LMP1 NFkB inh	FN deposit inh	EWS-Fli inh	PAX8 inh HTS	Shn3 3UTR inh	aSyn 5UTR inh
C[C@H](O)C#Cc1ccc2c(c1)O[C@H](CN(C)Cc1ccc(-c3ccccc3)cc1)[C@@H](C)CN([C@@H](C)CO)S2(=O)=O	/	/	.	109	/	/
O=C(O)Cn1cc(/C=C/[N+](=O)[O-])c2ccccc21	.	.	.	.	.	.
O=C1NC(=S)N/C1=C/C=C/c1ccccc1	.	.	.	.	.	.
O=C(Nc1nnc(C23CC4CC(CC(C4)C2)C3)s1)c1ccc(N2C(=O)CCC2=O)cc1	81	.	.	.	.	.
Cc1ccccc1-c1cnc2c(c1)C(=O)N([C@H](C)CO)C[C@H](C)[C@H](CN(C)C(=O)CC1CC1)O2	/	.	.	.	/	/
O=C(O)c1ccccc1NC(c1ccccc1)c1ccc2cccnc2c1O (stereo unspecified)	.	.	.	71	.	/
CN1c2ccc(-c3ccccc3)cc2[C@@H]2[C@@H](CCN2C(=O)c2ccc3c(c2)OCO3)[C@@H]1CO	/	.	.	.	/	/
CCOC(=O)CC1CCCCN1C(=O)c1cc(COc2cccc3cnccc23)on1 (stereo unspecified)	.	.	.	.	89	.
C[C@@H]1CN([C@@H](C)CO)C(=O)Cc2cc(NS(=O)(=O)c3ccc(F)cc3)ccc2O[C@H]1CN(C)Cc1ccc(Oc2ccccc2)cc1	/	/	.	86	/	/
CN1C/C(=C/c2ccccc2[N+](=O)[O-])C(=O)/C(=C\c2ccccc2[N+](=O)[O-])C1	.	.	72	/	.	/
COC(=O)COc1ccc(/C=N/NC(=O)c2ccc(N(Cc3ccccc3)S(C)(=O)=O)cc2)cc1	.	.	.	61.8	.	.
CCn1cc(C(=O)NCc2ccco2)c(=O)c2cc(S(=O)(=O)N3CC(C)CC(C)C3)ccc21 (stereo unspecified)	.	.	/	63	85	82
COc1cccc(S(=O)(=O)N[C@@H]2CC[C@@H](CCn3cc(-c4ccccn4)nn3)O[C@@H]2CO)c1	/	/	.	.	/	/
Cc1ccccc1NNC(=O)C(=O)NNc1ccccc1C	.	.	.	.	.	.
FC(F)(F)c1nnc(-c2ccccc2)nc1Sc1ccc(Cl)cc1	.	/	/	/	91.7	.
C=CCn1c(SCC(=O)c2[nH]c(C)c(C(C)=O)c2C)nnc1-c1ccncc1	.	/	/	/	.	.
C[C@@H]1CCCCO[C@@H](CN(C)S(=O)(=O)c2ccc(F)cc2)[C@H](C)CN([C@@H](C)CO)C(=O)c2cc(NC(=O)Nc3ccc(C(F)(F)F)cc3)ccc2O1	/	.	.	.	/	/
COc1ccc(S(=O)(=O)Nc2ccc3c(c2)C(=O)N([C@@H](C)CO)C[C@@H](C)[C@@H](CN(C)C(=O)Nc2ccc4c(c2)OCO4)OCCCC[C@H](C)O3)cc1	/	.	.	.	/	/
O=C(C[n+]1cccc(CNC(=O)c2ccc(OC(F)F)cc2)c1)Nc1ccc(SC(F)F)cc1	.	.	/	67	.	.
COc1ccc(/C=C2\CCc3ccccc3C2=O)cc1CN1CCOCC1	.	.	.	.	.	62
Cn1c2ccc(Br)cc2c2nnc(SCC(=O)O)nc21	.	.	.	.	.	62
CN1C(=O)c2cc(NC(=O)Cc3cccs3)ccc2OC[C@@H]2O[C@@H](CC(=O)O)CC[C@H]21	/	.	.	.	/	/
C[C@@H]1CN([C@@H](C)CO)C(=O)c2cc(NS(=O)(=O)c3ccc(Cl)cc3)ccc2O[C@@H](C)CCCCO[C@@H]1CN(C)Cc1ccc(C(=O)O)cc1	/	.	.	.	/	/
COc1ccc(CCN2C(=O)CSC2c2ccc(OC)c(OC)c2)cc1OC (stereo unspecified)	.	.	.	.	.	.
CC1CC(C)CN(S(=O)(=O)c2ccc(NC(=O)CCN3C(=O)C4CC=CCC4C3=O)cc2)C1 (stereo unspecified)	72	.	.	.	.	/
CCC(=O)Nc1ccc2c(c1)C(=O)N(C)C[C@H](OC)[C@H](C)CN(C(=O)C1CC1)[C@@H](C)CO2	/	.	.	.	/	/
COC(=O)c1cccc2c1-c1ccccc1/C2=N/O	44	/	/	/	.	.
Oc1c(C(c2cccs2)N2CCC3(CC2)OCCO3)sc2ncnn12 (stereo unspecified)	.	.	.	/	87.9	.

Screening data deposited in PubChem by Broad Institute.
